Data set [1] relates to Leishmania donovani. The experiment in a line: Antileishmanial activity against log phase of wild type Leishmania donovani MHOM/80/IN/Dd8 promastigotes assessed as inhibition of cell growth incubated for 48 hrs by MTT assay. It is filed as functional, organism-based. The conditions noted are these: MHOM/80/IN/Dd8, 48 h. Summed up: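 L. donovani Dd8 promastigotes grown at 24 °C, pH 7.2, in HEPES-modified RPMI-1640 with 10% heat-inactivated FBS and antibiotics. 2 × 10^5 log-phase cells were exposed to 10–100 µM compound (10 mM DMSO stocks diluted in medium) for 48 h at 24 °C. MTT (400 µg/mL final) was added for 4 h at 37 °C, formazan dissolved in DMSO, and A540 read. IC50 was taken against untreated cells; mean ± SD of three independent experiments.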
On the technique in general: Tetrazolium dyes change colour on reduction, which living cells bring about.

Data set [2] in a line: Cytotoxicity against human PMA-differentiated THP-1 macrophages assessed as inhibition of cell growth by MTT assay. It is filed as toxicity, cell-based, Macrophage. An outline of the steps:
(§1)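 About 2 × 10^5 THP-1 monocytes were differentiated with 20 ng/mL PMA for 48 h at 37 °C, and non-adherent cells were washed off with serum-free medium. Adherent macrophages were exposed to 10, 20, 50 and 100 µM compound for 48 h at 37 °C in 5% CO2. Viability was read by MTT.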

Data set [3] is described as follows: Selectivity index, ratio of IC50 for cytotoxicity against PMA-differentiated THP-1 macrophages to IC50 for antileishmanial activity against log phase of wild type Leishmania donovani MHOM/80/IN/Dd8 promastigotes. It counts as toxicity. Conditions: human; read-out: Ratio IC50.
Another data set concerns Macrophage. The experiment in a line: Cytotoxicity against human PMA-differentiated THP-1 macrophages assessed as inhibition of cell growth measured upto 100 uM by MTT assay. It counts as toxicity, cell-based. An outline of the steps:
as §1

Data set [4] concerns Leishmania donovani. The experiment in a line: Induction of ROS generation in wild type Leishmania donovani MHOM/80/IN/Dd8 promastigotes incubated for 24 hrs by MitoSOX red dye based fluorescence spectrophotometric analysis. It counts as functional, organism-based. An outline of the steps:
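Promastigotes were grown at 24 °C in HEPES-modified RPMI-1640 with 10% heat-inactivated FBS, pH 7.2. About 1 × 10^6 parasites/ml were exposed to ~5 µM or ~10 µM test compound. Controls were untreated cells, antimycin A (10 µM) and 0.2% DMSO vehicle. Cells were washed twice in HBSS and stained with 5 µM MitoSOX red for 20 min at 25 °C. Fluorescence was read at ex 510/em 580 nm.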

The subject of data set [5] is Leishmania donovani. The experiment in a line: Antileishmanial activity against amastigote stage of Leishmania donovani MHOM/SD/62/IS-CL2D assessed as inhibition of parasite growth incubated for 3 days by CellTiter 96 Aqueous Non-Radioactive Cell Proliferation Assay. Conditions: 72 h. It counts as functional, organism-based.
Data set [6] concerns Leishmania donovani. Description: Antileishmanial activity against Leishmania donovani assessed as inhibition of parasite growth incubated for 2 hrs by y [3H]thymidine incorporation assay. It is filed as functional, organism-based. For orientation: Uptake of a labelled nucleoside into DNA is a usual measure of proliferation.
The test system of another data set is Leishmania braziliensis. Description: Antileishmanial activity against Leishmania braziliensis assessed as inhibition of parasite growth. It is filed as functional, organism-based.
The subject of the next data set is Leishmania mexicana. Description: Antileishmanial activity against Leishmania mexicana assessed as inhibition of parasite growth. It is filed as functional, organism-based.
In a further data set the test system is Leishmania amazonensis. Description: Antileishmanial activity against Leishmania amazonensis assessed as inhibition of parasite growth. It is filed as functional, organism-based.
For data set [7], the system named is Leishmania donovani. Description: Induction of ROS generation in wild type Leishmania donovani MHOM/80/IN/Dd8 promastigotes at 5 uM incubated for 24 hrs by MitoSOX red dye based fluorescence spectrophotometric analysis relative to control. It is filed as functional. An outline of the steps: (§2)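 Promastigotes at about 1 × 10^6/mL were treated at ~5 or ~10 µM for 3, 6, 24 and 48 h, with 0.2% DMSO as vehicle and antimycin A (10 µM) as positive control. Cells were washed twice in HBSS and stained with 5 µM MitoSOX red for 20 min at 25 °C. Fluorescence was read at 510/580 nm ex/em.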

The test system of data set [8] is Leishmania donovani. The experiment in a line: Induction of ROS generation in wild type Leishmania donovani MHOM/80/IN/Dd8 promastigotes at 10 uM incubated for 24 hrs by MitoSOX red dye based fluorescence spectrophotometric analysis. It is filed as functional. An outline of the steps:
as §2

Data set [9] relates to Leishmania donovani. The experiment in a line: Induction of ROS generation in wild type Leishmania donovani MHOM/80/IN/Dd8 promastigotes at 5 to 10 uM incubated for 48 hrs by MitoSOX red dye based fluorescence spectrophotometric analysis. Conditions: dose 5-10 µM. It counts as functional, organism-based. An outline of the steps:
as §2

Values after ≈ are worked out from the molar mass of the structure shown. Active and inactive are the calls of the source. The rule behind the calls is not given here.

For `COc1cc(-c2nc(NCCN(C)C)c3ccccc3n2)cc(OC)c1OC`, the values for the IC50 (in the data set on Leishmania donovani [1]; in data set [2]) were 6.5 µM and 50 µM, respectively. Besides, in data set [3], the selectivity ratio amounted to 7.69.
In the case of `Oc1ccc(-c2nc(NCCCN3CCOCC3)c3ccccc3n2)cc1`, the values for the IC50 (in the data set with Leishmania donovani [1]; in [2]) were 50 µM and 71 µM, respectively. Moreover, the selectivity ratio in [3] was determined as 1.42.
With `COc1ccc(-c2nc(NCCN(C)C)c3ccccc3n2)cc1O`, the IC50 in the data set on Leishmania donovani [1] is 6.5 µM; in [2], 22.5 µM. In data set [3], the selectivity ratio turned out to be 3.46.
Take `CN(C)CCCNc1nc(-c2ccc(O)cc2)nc2ccccc12`: the IC50 with Leishmania donovani [1] amounted to 6.5 µM; in data set [2], 65 µM. Further, in data set [3], the selectivity ratio is 10.
Take `CN(C)CCCNc1nc(-c2ccc(Cl)cc2)nc2ccccc12`: the IC50 in the data set on Leishmania donovani [1] came out at 6.5 µM; in [2], 62 µM. Moreover, in data set [3], the selectivity ratio was 9.53.
As to `COc1cc(-c2nc(NCCCN3CCOCC3)c3ccccc3n2)cc(OC)c1OC`, the Activity result in the data set with Macrophage is “Toxic”.
Take `COc1cccc(-c2nc(NCCCN(C)C)c3ccccc3n2)c1`: the IC50 with Leishmania donovani [1] was 5.5 µM; in data set [2], 37 µM. Further, the selectivity ratio in data set [3] was found to be 6.72.
For `NCCCCNc1nc(-c2ccc(Cl)cc2)nc2ccccc12`, the IC50 in the data set on Leishmania donovani [1] was determined as 12 µM; in data set [2] it was 13 µM. Also, the selectivity ratio in [3] turned out to be 1.08.
The matching figures for `CCCCCCCCCCCCCCCCOP(=O)([O-])OCC[N+](C)(C)C` [MILTEFOSINE]: 10.5 µM, 36 µM and 3.42.
Turning to `CN(C)CCCNc1nc(-c2ccccc2)nc2ccccc12`, the IC50 in the data set with Leishmania donovani [1] was 9 µM; in data set [2], over 100 µM. For the same compound, in data set [3], the selectivity ratio was over 11.1.
Turning to `COc1cc(-c2nc(NCCCN3CCN(C)CC3)c3ccccc3n2)cc(OC)c1OC`, the IC50 with Leishmania donovani [1] came to 90 µM; in data set [2], 54 µM. Besides, in data set [3], the selectivity ratio was determined as 0.6.
Turning to `NCCNc1nc(-c2ccc(Cl)cc2)nc2ccccc12`, the IC50 in the data set on Leishmania donovani [1] came out at 6.5 µM; in data set [2] it was 15 µM. Besides, in [3], the selectivity ratio was found to be 2.3.
On the same counts, the results for `CN(C)CCNc1nc(-c2ccc(O)cc2)nc2ccccc12` are 5.5 µM, 51 µM and 9.27.
Turning to `CN(C)CCNc1nc(-c2ccc(Cl)cc2)nc2ccccc12`, the figures for the IC50 (in the data set on Leishmania donovani [1]; in [2]) were 7.5 µM and 60 µM, respectively. Further, in data set [3], the selectivity ratio turned out to be 8.
Consider `CCCCCC[C@H]1C(=O)O[C@H](C)[C@H](NC(=O)c2cccc(NC=O)c2O)C(=O)O[C@@H](C)[C@@H]1OC(=O)CC(C)C`, for which the result in the data set on Leishmania donovani [4] was Active.
For the compound `CN(C)CCCNc1nc(-c2ccc(F)cc2)nc2ccccc12`, the half-inhibitory concentration (IC50) was determined as 13 µM in the data set on Leishmania donovani [1] and 63 µM in data set [2]. For the same compound, the selectivity ratio in data set [3] worked out at 4.84.
As for `O=C1c2cc(I)ccc2-n2c1nc1ncccc1c2=O`, the IC50 in the data set with Leishmania donovani [5] worked out at 0.016 µg/mL (≈ 0.0427 µM).
For `NCCNc1nc(-c2ccc(F)cc2)nc2ccccc12`, the IC50 in the data set on Leishmania donovani [1] is 25 µM; in data set [2], 64 µM. In data set [3], the selectivity ratio stood at 2.56.
Take `CN1CCN(CCCNc2nc(-c3ccc(F)cc3)nc3ccccc23)CC1`: the IC50 in the data set on Leishmania donovani [1] is 8 µM; in data set [2] it was 40 µM. Further, in data set [3], the selectivity ratio was 5.
As to `COc1cc(-c2nc(NCCCN(C)C)c3ccccc3n2)cc(OC)c1OC`, the results for the IC50 (in the data set on Leishmania donovani [1]; in [2]) were 29.5 µM and 61 µM, respectively. For the same compound, in data set [3], the selectivity ratio is 2.06.
With `COc1ccc(-c2nc(NCCCN3CCN(C)CC3)c3ccccc3n2)cc1`, the IC50 in the data set with Leishmania donovani [1] came out at 6.3 µM; in [2], 53 µM. Besides, in [3], the selectivity ratio is 7.28.
On to `CN1CCN(CCCNc2nc(-c3ccc(Cl)cc3)nc3ccccc23)CC1`, for which the IC50 in the data set on Leishmania donovani [1] is 28.5 µM.
With `COc1ccc(-c2nc(NCCCN3CCOCC3)c3ccccc3n2)cc1O`, the IC50 in the data set on Leishmania donovani [1] was 19 µM; in data set [2], 33.5 µM. Further, the selectivity ratio in data set [3] was found to be 1.76.
On the same counts, the results for `NCCCCNc1nc(-c2ccc(F)cc2)nc2ccccc12` are 32.5 µM, 64 µM and 1.96.
Consider `C=CC(C)(C)c1cc(/C=C/C(=O)c2ccc(O)cc2)c(OC)cc1O` [LICOAGROCHACONE A], for which, in the data set on Leishmania donovani [6], the IC50 came to 4 µg/mL (≈ 11.8 µM).
As for `COc1cccc(-c2nc(O)c3ccccc3n2)c1`, the EC50 in the data set with Leishmania braziliensis is 4.89 µM; in the data set on Leishmania mexicana it was 5.29 µM; with Leishmania amazonensis, 9.14 µM.
Regarding `COc1ccc(-c2nc(NCCCN3CCOCC3)c3ccccc3n2)cc1`, the figures for the IC50 (with Leishmania donovani [1]; in data set [2]) were 25 µM and 56 µM, respectively. Further, the selectivity ratio in data set [3] was found to be 2.24.
On to `COc1ccc(-c2nc(NCCCN(C)C)c3ccccc3n2)cc1`, for which the IC50 stood at 5 µM in the data set on Leishmania donovani [1] and 67.5 µM in [2]. The selectivity ratio in data set [3] stood at 13.5. The Activity is recorded as 63% in the data set with Leishmania donovani [7] and 119% in the data set with Leishmania donovani [8]. The outcome in the data set with Leishmania donovani [9] was Active.
For the compound `COc1ccc(-c2nc(NCCN(C)C)c3ccccc3n2)cc1`, the IC50 is 5 µM in the data set on Leishmania donovani [1] and 57 µM in data set [2]. For the same compound, in data set [3], the selectivity ratio is 11. The values for the Activity in the data set with Leishmania donovani [7] and with Leishmania donovani [8] were 50% and 82%, respectively. Besides, in the data set on Leishmania donovani [9], the outcome was Active.

As usually defined, the IC50 is the midpoint of a concentration-inhibition curve. By EC50 is commonly meant the concentration that produces a half-maximal response.
